# ChEMBL document CHEMBL1134399 (J Med Chem, 2001)
# Where a SMILES comes first, the peptide text is derived from it. Bridges are numbered along the chain shown (N, C = ends). [ ]: non-standard residue; d: D form. Phe(4-CF3) = N[C@@H](Cc1ccc(C(F)(F)F)cc1)C(=O)O; 2Nal = N[C@@H](Cc1ccc2ccccc2c1)C(=O)O; 3Pal = N[C@@H](Cc1cccnc1)C(=O)O; NMeK = CN[C@@H](CCCCN)C(=O)O
# Key:
# [1] = molecular target: Somatostatin receptor; test: Antagonism of in vitro SRIF inhibition of GH release from rat pituitary cells in culture; format: functional, cell-based; details: pituitary gland cell
# Method in brief: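 Dispersed anterior pituitary cells from adult male rats, cultured 4–5 days at 37 °C. Six doses per plate, triplicate wells. GH measured by double antibody RIA. Antagonist IC50 versus SRIF is the mean ± SEM of n dose-response curves.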
# [2] = molecular target: Somatostatin receptor type 1 (Homo sapiens, UniProt P30872); test: Ability to displace [125 I]labelled Tyr11-somatostatin from human hsst-1 receptor expressed on CHO cells; format: cell-based
# Method in brief: (§1)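 Membranes from stably transfected CHO-K1 clones, prepared in ice-cold 50 mM Tris-HCl and resuspended in 10 mM Tris-HCl. Stopped by filtration through PEI-soaked GF/C filters. Nonspecific binding taken with 1.0 μM SRIF. Ki ± SEM from concentration-dependent displacement.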
# [3] = molecular target: Somatostatin receptor type 4 (Homo sapiens, UniProt P31391); test: Ability to displace [125 I]labelled Tyr11-somatostatin from human hsst-4 receptor expressed on CHO cells; format: cell-based; method in brief: as §1
# [4] = molecular target: Somatostatin receptor type 5 (Homo sapiens, UniProt P35346); test: Ability to displace [125 I]labelled Tyr11-somatostatin from human hsst-5 receptor expressed on CHO cells; format: cell-based; method in brief: as §1
# [5] = molecular target: Somatostatin receptor type 2 (Homo sapiens, UniProt P30874); test: Ability to displace [125 I]labelled Tyr11-somatostatin from human hsst-2 receptor expressed on CHO cells; format: cell-based
# [6] = molecular target: Somatostatin receptor type 3 (Homo sapiens, UniProt P32745); test: Ability to displace [125 I]labelled Tyr11-somatostatin from human hsst-3 receptor expressed on CHO cells; format: cell-based; method in brief: as §1
# Sequence of Somatostatin receptor type 3 (P32745 whole entry): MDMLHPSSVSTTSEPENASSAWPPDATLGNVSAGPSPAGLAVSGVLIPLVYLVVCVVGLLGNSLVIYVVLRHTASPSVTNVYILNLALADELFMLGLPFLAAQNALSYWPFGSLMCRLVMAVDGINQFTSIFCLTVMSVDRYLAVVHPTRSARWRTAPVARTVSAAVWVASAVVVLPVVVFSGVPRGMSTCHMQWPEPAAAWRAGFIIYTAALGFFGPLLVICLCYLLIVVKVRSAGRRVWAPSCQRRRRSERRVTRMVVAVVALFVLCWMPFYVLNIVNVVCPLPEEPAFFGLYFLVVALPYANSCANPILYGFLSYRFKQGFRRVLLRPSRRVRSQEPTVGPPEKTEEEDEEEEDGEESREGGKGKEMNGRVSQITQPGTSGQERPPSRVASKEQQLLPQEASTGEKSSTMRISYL
# Sequence of Somatostatin receptor type 2 (P30874 whole entry): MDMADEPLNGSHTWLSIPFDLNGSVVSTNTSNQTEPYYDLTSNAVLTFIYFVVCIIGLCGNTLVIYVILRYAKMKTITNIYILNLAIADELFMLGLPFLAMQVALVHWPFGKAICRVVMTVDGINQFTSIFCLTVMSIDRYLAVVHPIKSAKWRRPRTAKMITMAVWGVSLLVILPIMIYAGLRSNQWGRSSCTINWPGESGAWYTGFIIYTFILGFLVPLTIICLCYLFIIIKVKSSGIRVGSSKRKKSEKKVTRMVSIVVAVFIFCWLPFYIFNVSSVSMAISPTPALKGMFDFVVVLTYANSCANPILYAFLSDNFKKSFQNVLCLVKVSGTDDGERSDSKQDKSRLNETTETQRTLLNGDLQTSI
# Sequence of Somatostatin receptor type 4 (P31391 whole entry): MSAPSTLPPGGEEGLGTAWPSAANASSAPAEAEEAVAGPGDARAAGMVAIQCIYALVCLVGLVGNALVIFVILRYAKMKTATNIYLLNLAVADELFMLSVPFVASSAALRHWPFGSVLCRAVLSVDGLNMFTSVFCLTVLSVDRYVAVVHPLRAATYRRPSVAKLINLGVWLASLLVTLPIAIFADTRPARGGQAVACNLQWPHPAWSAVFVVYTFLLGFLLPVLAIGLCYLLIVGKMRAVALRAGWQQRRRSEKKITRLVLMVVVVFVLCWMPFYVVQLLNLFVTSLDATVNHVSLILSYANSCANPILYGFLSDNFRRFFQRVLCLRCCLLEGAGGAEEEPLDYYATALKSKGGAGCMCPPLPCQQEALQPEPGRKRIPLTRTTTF
# Sequence of Somatostatin receptor type 1 (P30872 whole entry): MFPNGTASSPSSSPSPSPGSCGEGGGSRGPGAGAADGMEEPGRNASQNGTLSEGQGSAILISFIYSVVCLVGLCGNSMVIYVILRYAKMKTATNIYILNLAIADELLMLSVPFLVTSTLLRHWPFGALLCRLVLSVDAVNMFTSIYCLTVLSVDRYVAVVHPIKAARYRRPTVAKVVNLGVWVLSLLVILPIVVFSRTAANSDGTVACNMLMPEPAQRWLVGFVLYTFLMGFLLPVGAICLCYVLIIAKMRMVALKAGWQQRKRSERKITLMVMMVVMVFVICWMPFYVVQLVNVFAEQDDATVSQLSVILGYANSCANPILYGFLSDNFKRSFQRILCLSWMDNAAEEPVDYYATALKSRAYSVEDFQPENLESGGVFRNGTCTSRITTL
# Sequence of Somatostatin receptor type 5 (P35346 whole entry): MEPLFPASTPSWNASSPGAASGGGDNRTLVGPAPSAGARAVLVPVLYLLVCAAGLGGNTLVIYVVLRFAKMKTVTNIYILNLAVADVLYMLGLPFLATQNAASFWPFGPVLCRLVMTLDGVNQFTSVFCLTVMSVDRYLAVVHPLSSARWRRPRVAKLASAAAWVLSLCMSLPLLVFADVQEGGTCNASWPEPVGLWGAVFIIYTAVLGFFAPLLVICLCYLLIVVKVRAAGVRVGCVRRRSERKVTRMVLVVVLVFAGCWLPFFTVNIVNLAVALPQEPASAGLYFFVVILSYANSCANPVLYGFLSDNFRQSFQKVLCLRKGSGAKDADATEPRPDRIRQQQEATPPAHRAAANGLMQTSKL
smiles,measurement,setting,value
CN[C@@H](Cc1ccc(Cl)cc1)C(=O)N[C@H]1CSSC[C@H](C(=O)N[C@@H](Cc2ccc3ccccc3c2)C(N)=O)NC(=O)[C@@H]([C@H](C)O)NC(=O)[C@H](CCCCN)NC(=O)[C@@H](Cc2c[nH]c3ccccc23)NC(=O)[C@H](Cc2cccnc2)NC1=O,IC50,[1],7.8 nM
C[C@H](O)[C@H]1NC(=O)[C@H](CCCCN)N(C)C(=O)[C@@H](Cc2c[nH]c3ccccc23)N(C)C(=O)[C@H](Cc2cccnc2)NC(=O)[C@@H](NC(=O)[C@@H](N)Cc2ccc(Cl)cc2)CSSC[C@H](C(=O)N[C@@H](Cc2ccc3ccccc3c2)C(N)=O)NC1=O,IC50,[1],2.5 nM
C[C@@H](O)[C@@H]1NC(=O)[C@H](CCN)NC(=O)[C@@H](Cc2c[nH]c3ccccc23)NC(=O)[C@H](Cc2cccnc2)NC(=O)[C@H](NC(=O)[C@@H](N)Cc2ccc(Cl)cc2)CSSC[C@@H](C(=O)N[C@@H](Cc2ccc3ccccc3c2)C(N)=O)NC1=O,Ki,[2]; cho,> 1000 nM
same,Ki,[3]; cho,> 1000 nM
same,Ki,[4],> 1000 nM
same,Ki,[5]; cho,317 nM
same,Ki,[6]; cho,23.6 nM
C[C@@H](O)[C@@H]1NC(=O)[C@H](CCCCN)N(C)C(=O)[C@@H](Cc2c[nH]c3ccccc23)NC(=O)[C@H](Cc2cccnc2)NC(=O)[C@H](NC(=O)[C@@H](N)Cc2ccc(C(F)(F)F)cc2)CSSC[C@@H](C(=O)N[C@@H](Cc2ccc3ccccc3c2)C(N)=O)NC1=O (H-[Phe(4-CF3)][dC][3Pal][dW][NMeK]TC[2Nal]-NH2; disulfide 2-7),Ki,[2],> 1000 nM
same,Ki,[3],1250 nM
same,Ki,[5],11.3 nM
same,Ki,[6],40.2 nM
